One assay addresses T1, recombinant human CES1 (Homo sapiens, UniProt P23141).
T1 sequence (P23141 18-567): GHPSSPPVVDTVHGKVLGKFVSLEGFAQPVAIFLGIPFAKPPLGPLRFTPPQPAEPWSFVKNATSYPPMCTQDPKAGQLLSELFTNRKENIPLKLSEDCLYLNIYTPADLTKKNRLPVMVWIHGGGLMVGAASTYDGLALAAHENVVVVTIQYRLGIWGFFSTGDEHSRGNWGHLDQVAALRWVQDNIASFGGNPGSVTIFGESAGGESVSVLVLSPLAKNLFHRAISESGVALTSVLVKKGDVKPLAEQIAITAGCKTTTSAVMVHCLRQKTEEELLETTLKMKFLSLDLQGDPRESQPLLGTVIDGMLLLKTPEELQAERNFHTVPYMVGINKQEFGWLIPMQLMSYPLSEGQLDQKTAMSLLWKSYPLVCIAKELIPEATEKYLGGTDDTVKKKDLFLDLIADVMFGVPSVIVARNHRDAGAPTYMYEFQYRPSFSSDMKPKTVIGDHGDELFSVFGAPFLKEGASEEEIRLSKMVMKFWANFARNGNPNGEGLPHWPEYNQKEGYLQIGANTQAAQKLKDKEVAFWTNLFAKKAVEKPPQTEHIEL
The assay is classed as biochemical. As to conditions: 2AG substrate.

A further assay deals with T2, recombinant human MAGL (Homo sapiens, UniProt Q99685).
T2 sequence (Q99685 1-303): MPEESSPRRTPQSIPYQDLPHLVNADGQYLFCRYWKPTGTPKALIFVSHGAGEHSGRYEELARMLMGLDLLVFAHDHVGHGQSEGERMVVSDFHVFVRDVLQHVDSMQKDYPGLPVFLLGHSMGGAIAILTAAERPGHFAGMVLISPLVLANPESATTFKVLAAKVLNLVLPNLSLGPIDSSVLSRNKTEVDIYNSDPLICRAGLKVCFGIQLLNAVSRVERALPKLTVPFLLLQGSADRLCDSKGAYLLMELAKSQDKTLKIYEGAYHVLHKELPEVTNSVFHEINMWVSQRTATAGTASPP
Format: biochemical. Conditions: 2AG substrate.

Assay [1] has as its system 31-32kDa enzyme in THP1 lysates. The assay can be described thus: Activity-based protein profiling with FP-biotin in THP1 lysate: 31-32kDa enzyme. The assay is classed as biochemical, human. Put shortly: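 THP1 monocyte lysate (1 mg/ml protein in 50 mM Tris-HCl, pH 7.4) was labelled with 2 μM FP-biotin for 1 h at room temperature. Irreversible inhibitors were preincubated for 30 min (37°C) before the probe. For the reversible inhibitor, lysate received inhibitor, then 0.2 μM FP-biotin for 7.5 min, short of full labelling. Reactions were stopped in reducing SDS loading buffer (95°C, 5 min), run on SDS-PAGE and blotted with avidin-HRP.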

Assay [2] has as its system THP1 macrophages. As to the kind of experiment: PG-G and 2AG levels in LPS-primed THP1 macrophages stimulated with ionomycin. Format: cell-based, human. Conditions: oxon 1 μM, ionomycin 5 μM.
For a further assay, the system named is THP1 foam cells. As to the kind of experiment: Endogenous 2AG produced by cholesterol-loaded THP1 macrophages. The assay is classed as cell-based, human. As to conditions: 24 h.
The test system of assay [3] is lipid glyceryl ester hydrolase activities of THP1 monocyte lysates. Conditions: for inhibition of PGE2-G hydrolysis activity in THP1 cell lysate / inhibition of hydrolysis of exogenous 2AG in THP1 lysate: oxon 1 μM; for inhibition of hydrolysis of exogenous 2AG in THP1 lysate: 2AG 10 μM; for inhibition of 2AG hydrolysis activity in THP1 lysate: oxon 10 μM; for knock down of 2AG hydrolysis activity in THP1 monocyte lysate: oxon 500 μM.

The next assay deals with intact THP1 monocytes. The assay is classed as cell-based, human. As to conditions: PO 1 μM, 30 min; substrate 25 μM, 60 min.
Assay [4] has as its system THP1 macrophages. As to the kind of experiment: In situ formation of PG-Gs by LPS-primed THP1 macrophages given exogenous 2AG. The assay is classed as cell-based, human. As to conditions: 1 μM PO 30 min prior to 10 μM 2AG; LPS-pretreated THP1 macrophages.

With chlorpyrifos oxon [CPO], the “inhibition of recombinant CES1 (in words)” value at recombinant human CES1 was “potently inhibit”. Besides, the “inhibition of recombinant MAGL (in words)” value at recombinant human MAGL is “potently inhibit”. Moreover, the “concentration needed to reduce activity of the 31-32kDa enzyme toward FP-biotin” value in assay [1] was above 10 µM. For the same compound, the “PGF2α-G, PGE2-G, and 2AG levels compared to vehicle-treated cells following ionomycin stimulation” value in the assay on THP1 macrophages [2] was “significantly elevated”. Besides, the “amount of 2AG in culture medium relative to control group” value with THP1 foam cells (oxon 1 μM) is recorded as 2.5 fold. For the same compound, the “amount of 2AG in culture medium relative to control group” value in the assay with THP1 foam cells (oxon 10 μM) was found to be 8.1 fold. In assay [3], the “inhibition of PGE2-G hydrolysis activity in THP1 cell lysate” value is on record as “near complete inhibition”, the “inhibition of hydrolysis of exogenous 2AG in THP1 lysate” value turned out to be 49%, the “inhibition of 2AG hydrolysis activity in THP1 lysate” value worked out at 72% and the “knock down of 2AG hydrolysis activity in THP1 monocyte lysate” value is listed as 94%.
On to `CCOP(=O)(OCC)Oc1ccc([N+](=O)[O-])cc1` [PO, paraoxon], for which, in the assay on intact THP1 monocytes, the “inhibition of hydrolysis of exogenous 2AG, PGE2-G, or PGF2α-G by intact THP1 monocytes” value is given as ~ 50%. Also, in the assay with THP1 macrophages [4], the “increase in PGE2-G levels” value was 2 fold and the “increase in PGF2α-G levels” value stood at 4 fold. In the assay on THP1 macrophages [2], the “PGF2α-G, PGE2-G, and 2AG levels compared to vehicle-treated cells following ionomycin stimulation” value was “did not significantly elevate”. Also, the “amount of 2AG in culture medium relative to control group” value in the assay on THP1 foam cells (oxon 1 μM) came out at 3.1 fold. Moreover, in the assay with THP1 foam cells (oxon 10 μM), the “amount of 2AG in culture medium relative to control group” value worked out at 3.5 fold. In assay [3], the “inhibition of PGE2-G hydrolysis activity in THP1 cell lysate” value is “near complete inhibition”, the “inhibition of hydrolysis of exogenous 2AG in THP1 lysate” value was 35%, the “inhibition of 2AG hydrolysis activity in THP1 lysate” value is given as “did not further enhance inhibition” and the “knock down of 2AG hydrolysis activity in THP1 monocyte lysate” value is listed as 55%.

These data come from publication PMC4065498 (Chemical research in toxicology, 2010).
